Key:
[1] = system: Marmota monax; assay: Terminal elimination half life in woodchuck hepatitis virus -negative woodchucks assessed as 9-(beta-D-1,3-dioxolan-4-yl)guanine at 33.3 mg/kg, iv administered as single dose followed by dose of 33.3 mg/kg, po after 4 weeks washout period; type: ADME, organism-based; settings: in vivo, 672 h
How it was run: (§1)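 Three WHV-negative adult woodchucks got a 33.3 mg/kg iv bolus, with one saline control. After a 4-week washout the same three got 33.3 mg/kg orally. Blood was drawn predose and at 0.25–24 h. Serum APD and DXG were measured by HPLC-UV (LOQ 0.2 µM) and analysed noncompartmentally. AUC0-∞ used the trapezoidal rule, extrapolated by Clast/λz.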

[2] = system: Rhesus monkey; assay: Terminal elimination half life in orally dosed monkey assessed as 9-(beta-D-1,3-dioxolan-4-yl)guanine; type: ADME, organism-based, Macaca mulatta; settings: in vivo, po
[3] = system: Marmota monax; assay: Cmax in woodchuck hepatitis virus-negative woodchucks assessed as 9-(beta-D-1,3-dioxolan-4-yl)guanine at 33.3 mg/kg iv followed by after 4 weeks washout period administered 33.3 mg/kg, po; type: ADME, organism-based; settings: in vivo, 672 h; how it was run: as §1
[4] = AUC (0 to infinity) in orally dosed mouse; type: ADME, organism-based; set-up: route oral, time infinity; settings: plasma, po
[5] = system: Marmota monax; assay: AUC (0 to infinity) in woodchuck hepatitis virus-negative woodchucks assessed as 9-(beta-D-1,3-dioxolan-4-yl)guanine at 33.3 mg/kg, iv administered as single dose; type: ADME, organism-based, Plasma; set-up: time infinity, dose 33.3 mg/kg, route intravenous; settings: in vivo; how it was run: as §1
[6] = AUC (0 to infinity) in iv dosed mouse; type: ADME, organism-based; set-up: route intravenous, time infinity; settings: plasma
[7] = system: Marmota monax; assay: AUC (0 to infinity) in woodchuck hepatitis virus -negative woodchucks assessed as 9-(beta-D-1,3-dioxolan-4-yl)guanine at 33.3 mg/kg, iv administered as single dose followed by dose of 33.3 mg/kg, po after 4 weeks washout period; type: ADME, organism-based, Plasma; settings: in vivo, 672 h; how it was run: as §1
[8] = system: Marmota monax; assay: Cmax in woodchuck hepatitis virus-negative woodchucks assessed as 9-(beta-D-1,3-dioxolan-4-yl)guanine at 33.3 mg/kg, iv administered as single dose; type: ADME, organism-based; set-up: dose 33.3 mg/kg, route intravenous; settings: in vivo; how it was run: as §1
[9] = system: Marmota monax; assay: Terminal elimination half life in woodchuck hepatitis virus-negative woodchucks assessed as 9-(beta-D-1,3-dioxolan-4-yl)guanine at 33.3 mg/kg, iv administered as single dose; type: ADME, organism-based; set-up: dose 33.3 mg/kg, route intravenous; settings: in vivo; how it was run: as §1
[10] = Oral bioavailability in mouse; type: ADME, organism-based; settings: in vivo
[11] = system: Mus musculus; assay: Terminal elimination half life in orally dosed mouse assessed as 9-(beta-D-1,3-dioxolan-4-yl)guanine; type: ADME, organism-based; settings: in vivo, po
[12] = system: Woodchuck hepatitis virus; assay: Antiviral activity against woodchuck hepatitis virus infected woodchucks assessed as log reduction of serum viral DNA per ml of serum after 4 weeks; type: functional

For `Nc1nc2c(ncn2[C@H]2CO[C@@H](CO)O2)c(=O)[nH]1`, the “beta t1/2” value [1] was 12.1 h, the “beta t1/2” value [2] was 1.5 h and the Cmax [3] was 20.3 µM. It also gave an AUC(0-inf) [4] of 930 µM·h, an AUC [5] of 146.2 µM·h and an AUC(0-inf) [6] of 818 µM·h. The AUC [7] was 309.7 µM·h, the Cmax [8] was 24.6 µM and the “beta t1/2” value [9] was 3.7 h. For the same compound, the bioavailability [10] was 114% and the “beta t1/2” value [11] was 1 h.

`C=C1[C@H](CO)[C@@H](O)C[C@@H]1n1cnc2c(=O)[nH]c(N)nc21.O` [ENTECAVIR] gave an Activity [12] of 7.

`Cc1cn([C@H]2O[C@@H](CO)[C@H](O)[C@H]2F)c(=O)[nH]c1=O` [CLEVUDINE] showed an Activity [12] of 8.2.

For `Nc1ccn([C@H]2C[C@H](O)[C@@H](CO)O2)c(=O)n1` [DOXECITINE], the Activity [12] was 2.

For `Nc1ccn([C@@H]2CS[C@H](CO)O2)c(=O)n1` [LAMIVUDINE], the Activity [12] was 2.5.

In the case of `Cc1cn([C@@H]2C[C@@H](O)[C@H](CO)O2)c(=O)[nH]c1=O` [TELBIVUDINE], the Activity [12] is reported as 7.

In the case of `Nc1nc(=O)n([C@@H]2CS[C@H](CO)O2)cc1F` [EMTRICITABINE], the Activity [12] is reported as 4.9.

From ChEMBL document CHEMBL1154402, “Antiviral effect of orally administered (-)-beta-D-2-aminopurine dioxolane in woodchucks with chronic woodchuck hepatitis virus infection” (Antimicrob Agents Chemother, 2007)
